Experimental findings from ChEMBL document CHEMBL2384998, “Modular, efficient synthesis of asymmetrically substituted piperazine scaffolds as potent calcium channel blockers” (Bioorg Med Chem Lett, 2013) are described below.

The species named for one assay is Rattus norvegicus. The experiment in a line: Selectivity ratio of IC50 for rat cardiac Cav1.2 L-type channel to IC50 for rat brain Cav2.2 N-type channel.
For assay [1], the target named is Voltage-dependent L-type calcium channel subunit alpha-1C (Rattus norvegicus, UniProt P22002). The experiment in a line: Inhibition of rat cardiac Cav1.2 L-type channel expressed in HEK cells after 20 mins by FLIPR assay. The class given is cell-based, HEK293. The gist of the method: (§1)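 Fluorescence Ca²⁺ influx read by FLIPR with the Ca²⁺ indicator dye Fluo-4. Each compound was tested as an 8-point concentration-response profile spanning 0.003–10 μM, giving IC50. Membrane potential and channel state were set by changing the external potassium ion concentration.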
Voltage-dependent L-type calcium channel subunit alpha-1C, sequence (P22002 whole entry): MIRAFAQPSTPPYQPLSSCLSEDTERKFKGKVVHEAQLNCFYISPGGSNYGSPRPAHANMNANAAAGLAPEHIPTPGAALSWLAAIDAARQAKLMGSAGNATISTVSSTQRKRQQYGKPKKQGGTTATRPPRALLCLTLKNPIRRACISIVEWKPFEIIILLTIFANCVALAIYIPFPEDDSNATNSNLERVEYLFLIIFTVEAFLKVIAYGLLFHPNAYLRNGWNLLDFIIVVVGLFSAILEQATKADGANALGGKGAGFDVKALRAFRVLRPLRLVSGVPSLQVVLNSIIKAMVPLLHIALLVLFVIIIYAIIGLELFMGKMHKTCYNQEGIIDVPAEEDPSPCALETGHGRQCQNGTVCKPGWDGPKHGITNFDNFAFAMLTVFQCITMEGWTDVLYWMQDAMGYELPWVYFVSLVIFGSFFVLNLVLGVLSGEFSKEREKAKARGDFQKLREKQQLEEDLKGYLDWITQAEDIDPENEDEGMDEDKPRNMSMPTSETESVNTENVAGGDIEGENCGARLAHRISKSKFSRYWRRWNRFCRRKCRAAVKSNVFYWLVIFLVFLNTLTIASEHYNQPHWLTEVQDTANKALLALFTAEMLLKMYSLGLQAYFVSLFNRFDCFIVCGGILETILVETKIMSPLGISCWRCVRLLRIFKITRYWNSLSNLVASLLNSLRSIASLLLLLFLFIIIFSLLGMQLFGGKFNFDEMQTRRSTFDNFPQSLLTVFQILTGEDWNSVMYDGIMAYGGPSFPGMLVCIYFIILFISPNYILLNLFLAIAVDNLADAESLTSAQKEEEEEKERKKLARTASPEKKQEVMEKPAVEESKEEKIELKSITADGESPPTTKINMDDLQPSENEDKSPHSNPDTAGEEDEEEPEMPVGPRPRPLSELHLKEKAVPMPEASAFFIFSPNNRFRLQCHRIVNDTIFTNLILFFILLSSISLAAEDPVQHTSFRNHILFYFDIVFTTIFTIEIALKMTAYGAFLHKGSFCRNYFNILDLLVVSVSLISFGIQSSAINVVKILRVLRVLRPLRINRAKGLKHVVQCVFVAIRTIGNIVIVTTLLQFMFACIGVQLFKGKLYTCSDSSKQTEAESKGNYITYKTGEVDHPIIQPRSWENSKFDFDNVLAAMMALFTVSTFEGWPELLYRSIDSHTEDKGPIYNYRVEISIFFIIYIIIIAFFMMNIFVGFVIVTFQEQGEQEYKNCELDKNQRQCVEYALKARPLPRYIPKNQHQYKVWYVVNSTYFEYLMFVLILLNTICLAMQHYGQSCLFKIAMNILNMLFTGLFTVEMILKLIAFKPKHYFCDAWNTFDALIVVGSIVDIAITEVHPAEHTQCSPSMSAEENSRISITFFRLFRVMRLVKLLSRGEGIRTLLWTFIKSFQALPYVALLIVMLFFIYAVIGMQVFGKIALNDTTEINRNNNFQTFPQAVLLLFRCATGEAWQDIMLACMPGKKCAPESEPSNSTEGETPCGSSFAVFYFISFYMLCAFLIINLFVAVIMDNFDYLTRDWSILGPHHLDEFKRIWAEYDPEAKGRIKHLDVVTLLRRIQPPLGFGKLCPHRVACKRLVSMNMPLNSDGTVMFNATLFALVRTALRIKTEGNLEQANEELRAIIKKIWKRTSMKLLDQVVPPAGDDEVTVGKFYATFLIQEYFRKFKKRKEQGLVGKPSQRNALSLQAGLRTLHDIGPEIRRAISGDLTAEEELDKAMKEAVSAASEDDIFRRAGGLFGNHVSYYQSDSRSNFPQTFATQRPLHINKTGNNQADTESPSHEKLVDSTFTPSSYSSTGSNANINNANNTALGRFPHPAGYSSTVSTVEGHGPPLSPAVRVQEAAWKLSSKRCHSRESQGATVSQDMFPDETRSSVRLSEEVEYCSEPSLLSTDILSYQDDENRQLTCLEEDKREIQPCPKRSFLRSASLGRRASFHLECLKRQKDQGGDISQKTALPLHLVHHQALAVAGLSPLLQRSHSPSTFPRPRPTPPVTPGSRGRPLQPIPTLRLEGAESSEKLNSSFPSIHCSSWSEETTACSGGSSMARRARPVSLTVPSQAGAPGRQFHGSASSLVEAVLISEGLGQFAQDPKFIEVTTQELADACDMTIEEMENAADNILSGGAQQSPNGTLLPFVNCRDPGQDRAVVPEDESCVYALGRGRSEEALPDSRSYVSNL

For assay [2], the target named is Voltage-dependent N-type calcium channel subunit alpha-1B (Rattus norvegicus, UniProt Q02294). The experiment in a line: Inhibition of rat brain Cav2.2 N-type channel expressed in HEK cells after 20 mins by FLIPR assay. The class given is cell-based, HEK293. The method in brief: as §1
Voltage-dependent N-type calcium channel subunit alpha-1B, sequence (Q02294 whole entry): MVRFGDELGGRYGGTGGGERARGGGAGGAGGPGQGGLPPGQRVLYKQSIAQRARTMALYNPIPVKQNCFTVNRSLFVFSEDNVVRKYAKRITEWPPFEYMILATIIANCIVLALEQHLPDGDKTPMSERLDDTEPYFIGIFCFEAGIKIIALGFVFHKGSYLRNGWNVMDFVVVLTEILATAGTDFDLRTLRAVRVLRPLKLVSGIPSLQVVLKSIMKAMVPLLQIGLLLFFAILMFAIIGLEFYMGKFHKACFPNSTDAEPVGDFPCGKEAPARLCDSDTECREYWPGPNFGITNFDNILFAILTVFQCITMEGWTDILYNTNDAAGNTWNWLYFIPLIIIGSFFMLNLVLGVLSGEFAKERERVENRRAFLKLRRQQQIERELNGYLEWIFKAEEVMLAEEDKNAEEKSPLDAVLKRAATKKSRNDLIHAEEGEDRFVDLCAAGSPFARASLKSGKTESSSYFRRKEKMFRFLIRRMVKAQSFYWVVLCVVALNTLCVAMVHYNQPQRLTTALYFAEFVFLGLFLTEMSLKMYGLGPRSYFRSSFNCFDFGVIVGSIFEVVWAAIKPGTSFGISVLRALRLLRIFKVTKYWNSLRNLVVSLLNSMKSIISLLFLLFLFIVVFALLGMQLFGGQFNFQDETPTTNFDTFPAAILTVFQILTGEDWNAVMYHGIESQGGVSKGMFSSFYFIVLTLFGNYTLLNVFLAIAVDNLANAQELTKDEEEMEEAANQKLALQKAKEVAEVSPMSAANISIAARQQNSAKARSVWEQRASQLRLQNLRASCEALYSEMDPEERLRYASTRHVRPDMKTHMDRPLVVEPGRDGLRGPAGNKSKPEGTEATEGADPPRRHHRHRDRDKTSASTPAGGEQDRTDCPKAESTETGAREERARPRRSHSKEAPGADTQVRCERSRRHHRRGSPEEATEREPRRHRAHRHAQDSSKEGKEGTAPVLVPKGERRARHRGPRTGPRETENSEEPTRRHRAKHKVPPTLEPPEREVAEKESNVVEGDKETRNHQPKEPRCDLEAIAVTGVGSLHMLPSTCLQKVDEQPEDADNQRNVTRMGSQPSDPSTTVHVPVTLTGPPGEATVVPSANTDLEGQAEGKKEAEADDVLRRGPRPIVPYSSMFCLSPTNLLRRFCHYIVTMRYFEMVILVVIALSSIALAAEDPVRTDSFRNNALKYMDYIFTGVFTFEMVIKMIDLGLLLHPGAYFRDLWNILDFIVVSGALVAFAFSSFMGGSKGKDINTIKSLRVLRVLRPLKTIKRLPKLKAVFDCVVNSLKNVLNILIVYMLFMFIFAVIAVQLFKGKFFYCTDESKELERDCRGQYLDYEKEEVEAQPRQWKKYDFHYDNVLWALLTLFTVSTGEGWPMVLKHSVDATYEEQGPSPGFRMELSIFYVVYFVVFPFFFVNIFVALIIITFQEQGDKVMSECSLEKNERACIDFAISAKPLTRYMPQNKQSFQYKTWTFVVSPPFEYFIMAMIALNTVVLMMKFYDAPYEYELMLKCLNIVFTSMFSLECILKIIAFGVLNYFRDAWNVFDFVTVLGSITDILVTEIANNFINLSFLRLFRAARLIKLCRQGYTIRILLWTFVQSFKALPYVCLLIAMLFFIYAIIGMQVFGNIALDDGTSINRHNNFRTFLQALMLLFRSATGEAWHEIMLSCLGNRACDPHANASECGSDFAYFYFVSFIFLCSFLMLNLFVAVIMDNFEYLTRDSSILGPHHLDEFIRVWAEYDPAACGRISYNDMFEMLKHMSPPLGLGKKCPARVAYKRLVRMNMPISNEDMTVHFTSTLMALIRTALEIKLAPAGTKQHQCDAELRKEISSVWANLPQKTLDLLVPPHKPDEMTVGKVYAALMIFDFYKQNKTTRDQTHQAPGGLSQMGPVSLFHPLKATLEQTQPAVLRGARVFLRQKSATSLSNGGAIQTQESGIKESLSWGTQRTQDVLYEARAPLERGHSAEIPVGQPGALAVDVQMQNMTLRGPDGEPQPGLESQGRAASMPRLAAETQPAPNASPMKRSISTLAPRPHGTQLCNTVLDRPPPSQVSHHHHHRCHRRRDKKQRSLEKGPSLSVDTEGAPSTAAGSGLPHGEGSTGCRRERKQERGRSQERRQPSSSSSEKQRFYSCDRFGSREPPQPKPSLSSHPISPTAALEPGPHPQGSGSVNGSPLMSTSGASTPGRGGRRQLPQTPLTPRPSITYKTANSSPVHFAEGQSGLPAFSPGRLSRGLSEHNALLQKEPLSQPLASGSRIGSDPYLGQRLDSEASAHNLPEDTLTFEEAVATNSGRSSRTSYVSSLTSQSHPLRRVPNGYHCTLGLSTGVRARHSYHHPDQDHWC

The term IC50 denotes the concentration at which inhibition is half-maximal. On to `C[C@@H]1CN(C(c2ccccc2)c2ccccc2)[C@H](Cc2ccccc2)CN1`, for which the Ratio IC50 in the assay filed under Rattus norvegicus was 0.4. The results for the half-maximal inhibitory concentration (IC50) in assay [1] and in assay [2] were 1.78 µM and 4.34 µM, respectively.

Consider `CCCCC[C@@H]1CN[C@H](C)CN1Cc1ccccc1` (relative stereo), for which the Ratio IC50 in the assay filed under Rattus norvegicus amounted to 0.9. In addition, the IC50 is 9.23 µM in assay [1] and 9.84 µM in assay [2].

On to `CCCCCCCCC[C@@H]1CN[C@H](C)CN1Cc1ccccc1` (relative stereo), for which the Ratio IC50 in the assay listed under Rattus norvegicus stood at 0.6. For the same compound, the IC50 in assay [1] was 5.6 µM; in assay [2] it was 10 µM.

On to `CCCCC[C@@H]1CN[C@H](C)CN1C(c1ccccc1)c1ccccc1` (relative stereo), for which, in the assay filed under Rattus norvegicus, the Ratio IC50 was found to be 0.7. Also, the values for the IC50 in assay [1] and in assay [2] were 1.78 µM and 2.4 µM, respectively.

Regarding `C[C@@H]1CN(C(c2ccccc2)c2ccccc2)[C@H](CCCCO[Si](C)(C)C(C)(C)C)CN1` (relative stereo), the Ratio IC50 in the assay listed under Rattus norvegicus worked out at 1.4. Further, the IC50 came out at 1.53 µM in assay [1] and 1.07 µM in assay [2].

As to `C[C@@H]1CN(C(c2ccccc2)c2ccccc2)[C@H](CCCO[Si](C)(C)C(C)(C)C)CN1` (relative stereo), the Ratio IC50 in the assay filed under Rattus norvegicus was 0.7. The IC50 in assay [1] was 6.8 µM; in assay [2], 10 µM.

As for `Cc1ccc(S(=O)(=O)N2C[C@@H](CCCO[Si](C)(C)C(C)(C)C)N(C(c3ccccc3)c3ccccc3)C[C@H]2C)cc1` (relative stereo), the Ratio IC50 in the assay listed under Rattus norvegicus stood at 2. The half-inhibitory concentration (IC50) in assay [1] came out at 5.1 µM; in assay [2], 2.6 µM.

As for `Cc1ccc(S(=O)(=O)N2C[C@@H](CCCCO[Si](C)(C)C(C)(C)C)N(C(c3ccccc3)c3ccccc3)C[C@H]2C)cc1` (relative stereo), in the assay listed under Rattus norvegicus, the Ratio IC50 came to 1.7. Further, the half-maximal inhibitory concentration (IC50) in assay [1] was 8.2 µM; in assay [2] it was 4.7 µM.

With `C[C@@H]1CN(C(c2ccccc2)c2ccccc2)[C@H](CCCCO[Si](C)(C)C(C)(C)C)CN1S(=O)(=O)c1ccc(C(F)(F)F)cc1` (relative stereo), the Ratio IC50 in the assay listed under Rattus norvegicus was 1. The IC50 in assay [1] and in assay [2] was 10 µM each time.

As to `C[C@@H]1CN(C(c2ccccc2)c2ccccc2)[C@H](CCCCO)CN1` (relative stereo), in the assay filed under Rattus norvegicus, the Ratio IC50 was determined as 6. Also, the half-maximal inhibitory concentration (IC50) in assay [1] was found to be 5.4 µM; in assay [2], 0.85 µM.

`C[C@@H]1CN(Cc2ccccc2)[C@H](CCCCO)CN1` (relative stereo): the half-maximal inhibitory concentration (IC50) stood at 10 µM in assay [1] and 9.6 µM in assay [2].

In the case of `C[C@@H]1CN(Cc2ccc(F)cc2)[C@H](Cc2ccccc2)CN1` (relative stereo), the Ratio IC50 in the assay filed under Rattus norvegicus was 1.2. The IC50 amounted to 10 µM in assay [1] and 8.37 µM in assay [2].

As to `C[C@@H]1CN(Cc2ccc(F)cc2)[C@H](Cc2ccccc2)CN1S(=O)(=O)c1ccc(C(F)(F)F)cc1` (relative stereo), the Ratio IC50 in the assay listed under Rattus norvegicus amounted to 1. Further, the half-inhibitory concentration (IC50) in assay [1] and in assay [2] was 10 µM throughout.

Take `C[C@@H]1CN(Cc2ccc(F)cc2)[C@H](Cc2ccccc2)CN1C(=O)C(c1ccccc1)c1ccccc1` (relative stereo): in assay [2], the 50% inhibitory concentration (IC50) is 10 µM.

Consider `C[C@@H]1CN(Cc2ccccc2)[C@H](Cc2ccccc2)CN1` (relative stereo), for which the Ratio IC50 in the assay filed under Rattus norvegicus turned out to be 1. The IC50 in assay [1] and in assay [2] was 10 µM in each case.

Take `C[C@@H]1CN(Cc2ccccc2)[C@H](Cc2ccccc2)CN1S(=O)(=O)c1ccc(C(F)(F)F)cc1` (relative stereo): the Ratio IC50 in the assay filed under Rattus norvegicus was determined as 1. Also, the IC50 in assay [1] and in assay [2] was 10 µM each time.

For the compound `C[C@@H]1CN(Cc2ccccc2)[C@H](CCCCO[Si](C)(C)C(C)(C)C)CN1` (relative stereo), in the assay filed under Rattus norvegicus, the Ratio IC50 was 0.7. The figures for the 50% inhibitory concentration (IC50) in assay [1] and in assay [2] were 3.34 µM and 4.85 µM, respectively.
